Our source for the Activity values is ChEMBL document CHEMBL1155278, “3,4-Diaryl-isoxazoles and -imidazoles as potent dual inhibitors of p38alpha mitogen activated protein kinase and casein kinase 1delta” (J Med Chem, 2009).

In assay [1] the target is T1, Serine/threonine-protein kinase BRSK2 (Homo sapiens) (UniProt Q8IWQ3).
T1 sequence (whole entry): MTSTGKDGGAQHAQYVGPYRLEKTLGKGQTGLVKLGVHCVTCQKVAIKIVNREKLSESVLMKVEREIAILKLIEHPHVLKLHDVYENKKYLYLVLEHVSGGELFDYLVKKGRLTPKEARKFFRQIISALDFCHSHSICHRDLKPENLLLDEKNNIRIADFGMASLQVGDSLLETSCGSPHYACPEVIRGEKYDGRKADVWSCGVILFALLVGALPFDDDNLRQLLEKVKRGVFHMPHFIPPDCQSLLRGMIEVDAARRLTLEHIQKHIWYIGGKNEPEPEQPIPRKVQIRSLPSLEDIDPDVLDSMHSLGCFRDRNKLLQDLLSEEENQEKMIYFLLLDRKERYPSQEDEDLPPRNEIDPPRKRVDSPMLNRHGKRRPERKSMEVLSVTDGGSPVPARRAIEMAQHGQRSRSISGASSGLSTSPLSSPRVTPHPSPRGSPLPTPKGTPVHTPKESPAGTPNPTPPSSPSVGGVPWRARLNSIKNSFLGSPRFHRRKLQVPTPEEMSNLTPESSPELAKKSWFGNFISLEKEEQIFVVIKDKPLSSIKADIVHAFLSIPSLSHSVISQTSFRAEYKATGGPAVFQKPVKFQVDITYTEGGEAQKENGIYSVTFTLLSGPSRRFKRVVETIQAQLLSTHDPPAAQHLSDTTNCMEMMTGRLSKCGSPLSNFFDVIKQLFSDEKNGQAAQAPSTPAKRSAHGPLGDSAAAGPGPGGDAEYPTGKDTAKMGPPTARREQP
Nature of the assay: Inhibition of BRSK2 assessed as residual activity at 0.1 uM by Cherenkov counting relative to control in presence of 50 uM ATP. Put shortly:
(§1)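 Single-concentration screen at 0.1 µM across a panel of 76 protein kinases. Each kinase was run at an ATP concentration approximating its ATP Km. Results are % mean residual activity versus control assays without compound (n = 3 ± SD).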

Assay [2] has as its target Serine/threonine-protein kinase PLK1 (Homo sapiens) (UniProt P53350). Nature of the assay: Inhibition of PLK1 assessed as residual activity at 0.1 uM by Cherenkov counting relative to control in presence of 5 uM ATP. An outline of the steps: (§2)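 Single-concentration screen at 0.1 μM in a 76-kinase panel. ATP for each kinase was set near its Km for ATP. Residual activity is given as a percentage of control assays without compound, mean of n = 3 ± SD.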

The nature of assay [3]: Inhibition of CK2 assessed as residual activity at 0.1 uM by Cherenkov counting relative to control in presence of 5 uM ATP. Put shortly:
as §1

Assay [4] addresses Calcium/calmodulin-dependent protein kinase type 1 (Homo sapiens) (UniProt Q14012). Nature of the assay: Inhibition of CAMK1 assessed as residual activity at 0.1 uM by Cherenkov counting relative to control in presence of 50 uM ATP. An outline of the steps:
as §1

Assay [5] addresses T2, Inhibitor of nuclear factor kappa-B kinase subunit beta (Homo sapiens) (UniProt O14920).
T2 sequence (whole entry): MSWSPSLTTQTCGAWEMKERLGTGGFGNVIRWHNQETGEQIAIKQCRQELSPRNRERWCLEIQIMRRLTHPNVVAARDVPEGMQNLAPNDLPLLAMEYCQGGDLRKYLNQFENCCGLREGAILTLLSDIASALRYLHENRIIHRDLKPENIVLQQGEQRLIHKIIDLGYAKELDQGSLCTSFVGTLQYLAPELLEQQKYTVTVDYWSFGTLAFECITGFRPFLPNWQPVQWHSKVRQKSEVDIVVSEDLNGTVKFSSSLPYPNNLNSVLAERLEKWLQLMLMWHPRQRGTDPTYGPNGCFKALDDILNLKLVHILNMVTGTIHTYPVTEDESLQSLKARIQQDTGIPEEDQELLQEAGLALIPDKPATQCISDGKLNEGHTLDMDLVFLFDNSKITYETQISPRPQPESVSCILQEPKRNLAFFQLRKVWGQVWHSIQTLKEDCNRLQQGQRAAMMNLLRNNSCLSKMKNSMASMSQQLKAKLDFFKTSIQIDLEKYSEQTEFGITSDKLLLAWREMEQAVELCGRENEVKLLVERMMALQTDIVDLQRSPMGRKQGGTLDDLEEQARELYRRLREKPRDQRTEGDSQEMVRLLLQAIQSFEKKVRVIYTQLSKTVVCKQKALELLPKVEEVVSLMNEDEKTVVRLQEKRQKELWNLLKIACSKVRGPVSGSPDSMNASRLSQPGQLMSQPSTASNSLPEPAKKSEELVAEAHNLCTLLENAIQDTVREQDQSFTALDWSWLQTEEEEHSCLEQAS
The assay can be described thus: Inhibition of IKK-beta assessed as residual activity at 0.1 uM by Cherenkov counting relative to control in presence of 5 uM ATP. Put shortly: as §1

Assay [6] has as its target Ribosomal protein S6 kinase alpha-3 (Homo sapiens) (UniProt P51812). Nature of the assay: Inhibition of RSK2 assessed as residual activity at 0.1 uM by Cherenkov counting relative to control in presence of 50 uM ATP. Put shortly: as §2
The target in assay [7] is MAP kinase-activated protein kinase 2 (Homo sapiens) (UniProt P49137). Nature of the assay: Inhibition of MAPKAPK2 assessed as residual activity at 0.1 uM by Cherenkov counting relative to control in presence of 20 uM ATP. An outline of the steps: (§3)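 Single-concentration selectivity screen at 0.1 μM against a panel of 76 protein kinases. Each kinase was run at an ATP level approximating its Km for ATP. Output is mean residual activity as % of the control assay without compound, n = 3 ± SD.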
MAP kinase-activated protein kinase 2 (Homo sapiens), sequence (P49137 whole entry, looked up): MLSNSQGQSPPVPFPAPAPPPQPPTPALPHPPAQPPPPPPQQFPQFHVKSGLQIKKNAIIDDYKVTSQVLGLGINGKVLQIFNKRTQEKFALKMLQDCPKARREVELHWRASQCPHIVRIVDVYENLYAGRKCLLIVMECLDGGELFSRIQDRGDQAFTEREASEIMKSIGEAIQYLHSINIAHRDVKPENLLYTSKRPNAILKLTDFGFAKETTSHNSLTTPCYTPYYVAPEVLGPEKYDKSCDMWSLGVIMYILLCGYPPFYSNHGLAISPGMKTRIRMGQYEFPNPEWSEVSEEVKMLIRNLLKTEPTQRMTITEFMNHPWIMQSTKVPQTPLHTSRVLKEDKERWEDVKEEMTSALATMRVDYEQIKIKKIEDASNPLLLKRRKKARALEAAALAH

Assay [8] can be described thus: Inhibition of PKA assessed as residual activity at 0.1 uM by Cherenkov counting relative to control in presence of 20 uM ATP. Put shortly: as §3
Assay [9] concerns the target Serine/threonine-protein kinase Nek6 (Homo sapiens) (UniProt Q9HC98). The assay can be described thus: Inhibition of NEK6 assessed as residual activity at 10 uM by Cherenkov counting relative to control in presence of 50 uM ATP.
For assay [10], the target named is Serine/threonine-protein kinase PAK 6 (Homo sapiens) (UniProt Q9NQU5). The assay can be described thus: Inhibition of PAK6 assessed as residual activity at 10 uM by Cherenkov counting relative to control in presence of 20 uM ATP.
Serine/threonine-protein kinase PAK 6 (Homo sapiens), sequence (Q9NQU5 whole entry, looked up): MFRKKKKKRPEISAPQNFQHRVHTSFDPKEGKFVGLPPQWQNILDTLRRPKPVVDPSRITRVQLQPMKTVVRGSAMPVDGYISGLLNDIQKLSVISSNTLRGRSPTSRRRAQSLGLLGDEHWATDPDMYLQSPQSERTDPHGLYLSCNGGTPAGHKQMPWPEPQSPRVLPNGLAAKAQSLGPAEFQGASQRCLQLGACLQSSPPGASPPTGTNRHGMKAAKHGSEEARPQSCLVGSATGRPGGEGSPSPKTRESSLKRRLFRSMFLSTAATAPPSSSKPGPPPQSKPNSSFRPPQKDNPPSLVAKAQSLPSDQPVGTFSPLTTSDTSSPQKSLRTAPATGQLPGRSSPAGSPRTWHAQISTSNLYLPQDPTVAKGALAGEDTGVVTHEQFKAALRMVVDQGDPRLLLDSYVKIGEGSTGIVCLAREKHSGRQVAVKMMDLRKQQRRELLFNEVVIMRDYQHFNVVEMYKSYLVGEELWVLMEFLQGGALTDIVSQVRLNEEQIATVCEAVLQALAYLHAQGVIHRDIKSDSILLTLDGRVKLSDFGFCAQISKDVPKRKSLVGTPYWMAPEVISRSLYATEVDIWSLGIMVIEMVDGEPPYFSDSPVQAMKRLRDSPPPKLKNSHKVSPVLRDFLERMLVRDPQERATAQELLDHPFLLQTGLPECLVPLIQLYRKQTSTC
Assay [11] has as its target Glycogen synthase kinase-3 beta (Homo sapiens) (UniProt P49841). The assay can be described thus: Inhibition of GSK3-beta assessed as residual activity at 10 uM by Cherenkov counting relative to control in presence of 5 uM ATP. An outline of the steps:
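Single-point profiling at 10 µM in a panel of 78 protein kinases. Kinase activity is expressed as a percentage relative to control assays without compound.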

Assay [12] has as its target 3-phosphoinositide-dependent protein kinase 1 (Homo sapiens) (UniProt O15530). The assay can be described thus: Inhibition of PDK1 assessed as residual activity at 10 uM by Cherenkov counting relative to control in presence of 20 uM ATP.
For assay [13], the target named is Serine/threonine-protein kinase PLK1 (Homo sapiens) (UniProt P53350). The assay can be described thus: Inhibition of okadaic acid-induced PLK1 assessed as residual activity at 10 uM by Cherenkov counting relative to control in presence of 5 uM ATP. Put shortly: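 Single-concentration profiling at 10 μM in a 78-kinase panel. Kinase activity is expressed as a percentage of control assays run without compound.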
Serine/threonine-protein kinase PLK1 (Homo sapiens), sequence (P53350 whole entry): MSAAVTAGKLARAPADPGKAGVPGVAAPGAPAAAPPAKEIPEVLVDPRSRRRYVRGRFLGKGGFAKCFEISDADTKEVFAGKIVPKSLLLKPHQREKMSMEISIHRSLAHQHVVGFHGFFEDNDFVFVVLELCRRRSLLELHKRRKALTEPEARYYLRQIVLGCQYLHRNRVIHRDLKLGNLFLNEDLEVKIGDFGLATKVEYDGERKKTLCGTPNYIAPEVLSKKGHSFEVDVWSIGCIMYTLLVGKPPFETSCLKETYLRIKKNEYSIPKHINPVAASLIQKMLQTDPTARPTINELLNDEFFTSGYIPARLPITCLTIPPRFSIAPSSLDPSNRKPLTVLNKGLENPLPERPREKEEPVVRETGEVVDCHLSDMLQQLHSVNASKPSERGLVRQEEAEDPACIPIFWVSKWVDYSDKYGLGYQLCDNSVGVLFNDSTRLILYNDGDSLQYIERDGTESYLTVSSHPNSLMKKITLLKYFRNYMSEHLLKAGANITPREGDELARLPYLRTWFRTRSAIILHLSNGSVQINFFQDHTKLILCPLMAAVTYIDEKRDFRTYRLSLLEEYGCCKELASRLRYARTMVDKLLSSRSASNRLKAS

3-phosphoinositide-dependent protein kinase 1 (Homo sapiens), sequence (O15530 whole entry, looked up): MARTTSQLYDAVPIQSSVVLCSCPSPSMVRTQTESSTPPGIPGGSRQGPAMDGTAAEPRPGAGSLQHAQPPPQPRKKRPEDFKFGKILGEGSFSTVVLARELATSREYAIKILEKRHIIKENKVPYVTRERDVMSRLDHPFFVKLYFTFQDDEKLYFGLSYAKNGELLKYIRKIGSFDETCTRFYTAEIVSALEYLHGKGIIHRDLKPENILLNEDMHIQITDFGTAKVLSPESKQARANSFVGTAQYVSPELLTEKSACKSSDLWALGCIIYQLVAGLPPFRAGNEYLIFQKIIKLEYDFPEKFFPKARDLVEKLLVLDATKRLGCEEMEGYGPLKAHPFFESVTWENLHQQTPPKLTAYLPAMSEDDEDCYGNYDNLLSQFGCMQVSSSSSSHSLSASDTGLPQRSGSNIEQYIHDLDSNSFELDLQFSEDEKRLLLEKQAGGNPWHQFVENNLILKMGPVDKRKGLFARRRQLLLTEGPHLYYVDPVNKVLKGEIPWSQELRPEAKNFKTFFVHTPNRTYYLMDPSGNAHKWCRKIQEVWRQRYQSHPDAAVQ
Serine/threonine-protein kinase Nek6 (Homo sapiens), sequence (Q9HC98 whole entry): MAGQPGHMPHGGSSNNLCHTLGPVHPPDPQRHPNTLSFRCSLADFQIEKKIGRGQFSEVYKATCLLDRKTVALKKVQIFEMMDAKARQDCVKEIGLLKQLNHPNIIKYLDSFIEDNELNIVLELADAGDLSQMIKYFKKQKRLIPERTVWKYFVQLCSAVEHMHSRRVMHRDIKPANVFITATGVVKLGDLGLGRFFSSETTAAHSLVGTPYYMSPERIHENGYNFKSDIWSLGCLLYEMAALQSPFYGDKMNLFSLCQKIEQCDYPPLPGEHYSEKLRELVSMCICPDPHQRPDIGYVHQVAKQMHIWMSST
Calcium/calmodulin-dependent protein kinase type 1 (Homo sapiens), sequence (Q14012 whole entry, looked up): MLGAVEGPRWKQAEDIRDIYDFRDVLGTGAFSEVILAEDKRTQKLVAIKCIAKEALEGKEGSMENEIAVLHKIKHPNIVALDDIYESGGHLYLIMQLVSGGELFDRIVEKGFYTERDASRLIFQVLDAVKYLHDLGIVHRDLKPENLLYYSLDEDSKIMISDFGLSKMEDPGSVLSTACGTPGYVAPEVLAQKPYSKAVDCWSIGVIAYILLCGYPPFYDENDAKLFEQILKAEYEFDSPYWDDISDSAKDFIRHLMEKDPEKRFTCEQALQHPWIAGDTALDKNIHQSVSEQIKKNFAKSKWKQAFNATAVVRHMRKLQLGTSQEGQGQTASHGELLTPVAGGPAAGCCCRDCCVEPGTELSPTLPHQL
Glycogen synthase kinase-3 beta (Homo sapiens), sequence (P49841 whole entry, looked up): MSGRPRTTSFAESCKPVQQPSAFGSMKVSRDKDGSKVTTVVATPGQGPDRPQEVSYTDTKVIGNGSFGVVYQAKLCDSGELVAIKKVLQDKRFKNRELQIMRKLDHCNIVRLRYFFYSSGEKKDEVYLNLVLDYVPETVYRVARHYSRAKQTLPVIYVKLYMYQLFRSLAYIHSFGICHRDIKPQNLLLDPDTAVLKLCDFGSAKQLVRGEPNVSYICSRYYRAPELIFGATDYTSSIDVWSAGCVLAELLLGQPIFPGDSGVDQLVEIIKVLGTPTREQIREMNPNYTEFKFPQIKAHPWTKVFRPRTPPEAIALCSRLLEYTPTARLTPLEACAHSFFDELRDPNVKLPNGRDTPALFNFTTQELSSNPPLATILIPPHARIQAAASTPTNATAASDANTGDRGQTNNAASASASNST
Ribosomal protein S6 kinase alpha-3 (Homo sapiens), sequence (P51812 whole entry): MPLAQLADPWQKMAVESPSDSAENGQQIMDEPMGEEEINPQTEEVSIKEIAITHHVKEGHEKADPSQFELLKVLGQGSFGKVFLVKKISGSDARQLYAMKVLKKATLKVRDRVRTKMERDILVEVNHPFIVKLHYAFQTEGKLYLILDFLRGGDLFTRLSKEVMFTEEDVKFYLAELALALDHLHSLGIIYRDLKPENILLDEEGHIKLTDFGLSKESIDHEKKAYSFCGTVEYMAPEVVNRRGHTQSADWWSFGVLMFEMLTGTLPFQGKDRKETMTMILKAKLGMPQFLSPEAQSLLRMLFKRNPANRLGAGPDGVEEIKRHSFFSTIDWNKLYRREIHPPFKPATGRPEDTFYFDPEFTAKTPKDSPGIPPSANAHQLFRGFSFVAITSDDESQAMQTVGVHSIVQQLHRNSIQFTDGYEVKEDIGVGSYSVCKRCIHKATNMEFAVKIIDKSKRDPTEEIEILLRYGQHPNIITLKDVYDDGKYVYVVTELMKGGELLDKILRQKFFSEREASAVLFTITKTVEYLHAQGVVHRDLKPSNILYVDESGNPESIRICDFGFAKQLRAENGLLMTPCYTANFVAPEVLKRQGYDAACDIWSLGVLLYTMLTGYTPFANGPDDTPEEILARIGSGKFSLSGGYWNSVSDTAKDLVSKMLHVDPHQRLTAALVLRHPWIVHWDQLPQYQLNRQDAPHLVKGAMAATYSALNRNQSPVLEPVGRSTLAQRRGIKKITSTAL

`COc1ccc(/C=C/C(=O)Nc2cc(-c3[nH]c(SC)nc3-c3ccc(F)cc3)ccn2)c(OC)c1`: the Activity turned out to be 86% in [1]; 97% in assay [2]; 115% in assay [3]; 92% in assay [4]; 84% in [5]; 86% in assay [6]. In addition, the values for the Activity in assay [7] and in [8] were 82% and 84%, respectively.

Consider `CC(C)c1onc(-c2ccc(F)cc2)c1-c1ccncc1`, for which the Activity in [9] amounted to 112%; in [10], 100%; in assay [11] it was 75%; in assay [12], 82%; in assay [13], 104%.

`CC(C)c1noc(-c2ccc(F)cc2)c1-c1ccncc1`: the Activity is 108% in [9]; 102% in [10]; 85% in assay [11]; 85% in [12]; 105% in [13].

Regarding `COc1ccc(/C=C/C(=O)Nc2cc(-c3[nH]c([S+](C)[O-])nc3-c3ccc(F)cc3)ccn2)c(OC)c1` (stereo unspecified), the Activity in assay [1] turned out to be 97%; in [2], 110%; in assay [3], 122%; in [4] it was 98%; in [5] it was 87%; in assay [6], 94%. Besides, the values for the Activity in assay [7] and in assay [8] were 78% and 92%, respectively.
